A selection: hits, their analogues and other compounds. The true share with any hit is near 3.7%.
E-selectin induc: E-selectin induction on HUVECs | actives 0.37% (n = 260,000) | P16581 | activation, % at 7.58 µM | HUVEC E-selectin immunofluorescence imaging; normalized: neutral wells 0, TNF-alpha wells 100;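 active means mean E-selectin-positive cell signal at least 10% of the positive control, reached in at least 60% of replicates, without over 20% cell loss; inconclusive means no rule given, readout overlaps actives, possibly toxicity-flagged; inactive means the rest, including those meeting only one limit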
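Read-out basis: % PE-positive cells; Test system: HUVEC primary endothelial cells; Technique: immunofluorescence imaging; Dosing: single-point compound dose.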
F508del corr: CFTR F508del correction in bronchial cells; CFBE cells, YFP halide quenching; stimulated with forskolin plus potentiator P3; % fluorescence drop versus neutral controls; activity (quench increase), % at 7.58 µM; actives 0.36% (n = 350,000);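 active means mean added fluorescence quench of at least 8% versus neutral control, with both replicates also reaching 8%; inconclusive means only one of the mean or replicate conditions met; inactive means mean below 8% and not both replicates reaching 8%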;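 further: cells transiently co-express mutant CFTR-F508del with the halide-sensitive YFP; corrector assay measuring rescue of mutant channel to the surface after 24 h compound exposure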
ERAP1 inh: blocks human ERAP1 aminopeptidase activity; recombinant ERAP1, Leu-AMC fluorescence, 60 min; inhibition, % at 10.7 µM; actives 0.15% (n = 340,000); AID 652197;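 active means mean replicate inhibition of at least 30%, or all replicates individually reaching that 30% level; inactive means mean below 30% and not every replicate reaching it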;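 further: 0% = neutral control wells and 100% = L-leucinethiol positive control wells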
FGF22 binding: binders of recombinant human FGF22 by thermal shift | Q9HCT0 | SYPRO orange fluorescence; percent of sucrose octasulfate shift, DMSO zero | activity (Tm shift, normalised), % at 9.99 µM | actives 1.5% (n = 340,000);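 active means mean Tm shift, scaled 0 neutral to 100 positive control, at about 1.3% or above, every replicate too, limit read from the data; inconclusive means no clear call, values can overlap the other calls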
Target sequence (Q9HCT0 whole entry, looked up): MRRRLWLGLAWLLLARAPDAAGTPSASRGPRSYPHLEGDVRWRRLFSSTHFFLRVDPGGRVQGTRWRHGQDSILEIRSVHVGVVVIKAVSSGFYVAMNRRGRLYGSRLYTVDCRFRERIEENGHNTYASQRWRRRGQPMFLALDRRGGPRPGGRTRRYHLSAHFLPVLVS
DENV2 CPE: DENV2-induced cell death inhibition; DENV2-infected cells, cytopathic effect rescue, plate reader; actives 1.7% (n = 350,000); CPE inhibition, % at 9.99 µM; in the data active means CPE inhibition above about 20%, passing the limit was not always enough; inconclusive means no clear call, values can overlap the other calls; tested in BHK-21 cells;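 further: 0% = median of neutral control wells and 100% = median of positive control wells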
The depositor's hits bear a star.

N#CCC(=O)Nc1ccc(C(F)(F)F)cc1N1CCOCC1 was read as F508del corr 0, ERAP1 inh -1, FGF22 binding 44* and DENV2 CPE -3.
O=C(Cc1ccccc1)N[C@@H]1CC[C@H](CC(=O)N2CCOCC2)O[C@@H]1CO was read as E-selectin induc 0, F508del corr -1, ERAP1 inh 1, FGF22 binding -1 and DENV2 CPE 0.
CC(C)CC(COCc1ccc(Cl)cc1)N1CCN(C(=O)c2ccc(Cl)cc2Cl)CCC1=O (configuration not stated) was read as E-selectin induc 1, F508del corr 2, FGF22 binding 0 and DENV2 CPE 100*.
For N#C[C@@H]1[C@@H](c2ccccc2C2=CCCC2)[C@H](CO)N1C(=O)Cc1ccncc1 the results were E-selectin induc 0, F508del corr 2, ERAP1 inh 0, FGF22 binding 0 and DENV2 CPE 29*.
For COc1ccccc1OCCCCN1CCCCC1 the results were E-selectin induc 0, F508del corr 2, ERAP1 inh -1, FGF22 binding 0 and DENV2 CPE 1.
Screening CCOC(=O)C1CCCN(CCC(=O)Nc2cc(C)cc(C)c2)C1 (configuration not stated) returned E-selectin induc 7, F508del corr 1, ERAP1 inh -1, FGF22 binding 44* and DENV2 CPE 1.
COc1ccc(CCC(C)NCc2ccc(F)cc2)cc1 (configuration not stated) was read as F508del corr 0, ERAP1 inh 1, FGF22 binding 0 and DENV2 CPE 33*.
Cc1ccc(S(=O)(=O)N(C)C[C@@H]2Oc3ccc(NC(=O)Nc4ccc(F)cc4)cc3C(=O)N([C@H](C)CO)C[C@H]2C)cc1 was read as E-selectin induc 1, F508del corr 0, ERAP1 inh 3, FGF22 binding 0 and DENV2 CPE inconclusive.
Cc1ccc(S(=O)(=O)N(C)C[C@H]2Oc3ccc(NC(=O)Nc4ccc5c(c4)OCO5)cc3C(=O)N([C@H](C)CO)C[C@@H]2C)cc1 was read as E-selectin induc 2, F508del corr 3, ERAP1 inh 2, FGF22 binding -1 and DENV2 CPE -3.
For C[C@@H]1CN([C@@H](C)CO)C(=O)Cc2cc(NC(=O)c3ccncc3)ccc2O[C@@H]1CN(C)Cc1ccc(C(F)(F)F)cc1 the results were E-selectin induc 0, F508del corr 3, ERAP1 inh 2, FGF22 binding 0 and DENV2 CPE 31*.
For C=CCc1cccc(CNn2cnnc2)c1O the results were F508del corr 0, ERAP1 inh 2, FGF22 binding 0 and DENV2 CPE 4.
For CC(=O)N[C@H]1CC[C@@H](CC(=O)NCc2ccc(Cl)cc2)O[C@H]1CO the results were E-selectin induc 0, F508del corr 2, ERAP1 inh -7, FGF22 binding 0 and DENV2 CPE -1.
Screening CCOC(=O)Cc1csc(NC(=O)COc2ccc(C)cc2)n1 returned F508del corr 0, ERAP1 inh 6, FGF22 binding 43* and DENV2 CPE -4.
Screening O=[N+]([O-])c1cccc(S(=O)(=O)NCCOc2cccc3cccnc23)c1 returned E-selectin induc -1, F508del corr -1, ERAP1 inh -4, FGF22 binding 0 and DENV2 CPE -2.
`C/C(=N\N1CCN(C)CC1)c1ccc(OC(F)F)cc1` gave F508del corr -2, ERAP1 inh -3, FGF22 binding 43* and DENV2 CPE 5.
`OC1(C#CCCN2CCCCC2)c2ccccc2-c2ccccc21` gave E-selectin induc 3, F508del corr 2, ERAP1 inh -1, FGF22 binding 44* and DENV2 CPE 7.
Screening O=C(C[C@@H]1C[C@H]2c3cc(NC(=O)c4ccc5c(c4)OCO5)ccc3O[C@H]2[C@H](CO)O1)NC1CCCC1 returned E-selectin induc 0, F508del corr -4, ERAP1 inh -2, FGF22 binding 0 and DENV2 CPE 7.
Screening CCCCCCCCCCOC(=O)C[N+](C)(C)C/C=C(/C)Cl returned E-selectin induc 3, F508del corr 3, ERAP1 inh 36*, FGF22 binding 0 and DENV2 CPE 3.
Screening C[C@H](CO)N1C[C@H](C)[C@H](CN(C)CC2CCCCC2)OCCCC[C@H](C)Oc2ccc(NC(=O)Nc3cccc4ccccc34)cc2C1=O returned E-selectin induc 1, F508del corr -2, ERAP1 inh -4, FGF22 binding 0 and DENV2 CPE -2.
C[C@@H]1CN([C@H](C)CO)C(=O)Cc2cc(NC(=O)Cc3cn(C)c4ccccc34)ccc2O[C@@H]1CN(C)S(=O)(=O)c1ccc(Cl)cc1 was read as E-selectin induc -4 and F508del corr 2.
For S=C1NC2(CCCCC2)N=C1c1ccccc1 the results were E-selectin induc -1.
O=C(O)CCCNC(=O)/C=C/c1ccco1 was read as F508del corr 0, ERAP1 inh -2, FGF22 binding 44* and DENV2 CPE 4.
`O=C(Nc1ccc(N2CCN(C(=O)c3cccs3)CC2)cc1)c1cccnc1` gave F508del corr -3, ERAP1 inh 13, FGF22 binding 43* and DENV2 CPE 12.
`CC(=O)NC[C@H]1[C@@H](c2ccc(-c3cccc(F)c3)cc2)[C@H](CO)N1C(C)=O` gave E-selectin induc 0, F508del corr -1, ERAP1 inh 0, FGF22 binding 0 and DENV2 CPE 7.
For O=C(N[C@H]1CC[C@H](CCNS(=O)(=O)c2ccccc2)O[C@@H]1CO)c1cccnc1 the results were E-selectin induc 2, F508del corr 4, ERAP1 inh -2, FGF22 binding 0 and DENV2 CPE -5.

Screens deposited in PubChem BioAssay by Broad Institute.
